Assay: Toxicity liver stage against HepG2, at 10uM
Assay type: cell-based
Design: test concentration 10 uM, cell line HepG2-A16-CD81EGFP
Conditions: human, HepG2-A16-CD81EGFP cells; read-out: INHIBITION
In short: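 Uninfected HepG2-A16-CD81EGFP cells, 3 × 10^3 per well, 1536-well, plated on prespotted compound at 10 μM final, parasite-free screening media added to match infected plates; puromycin 10 μM positive, DMSO 0.5% negative; run in parallel with 48 h PbLuc assay at 37 °C, 5% CO2; viability by CellTiter-Glo luminescence, normalized to controls.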

Compound | cytotoxicity at 10 µM [%]
c1ccc(O[C@H]2COCCN(CC3CC3)C2)cc1 | 5.76
COc1ccc(C(=O)N2CCN3C(=O)CNC(=O)[C@@H]3C2)cc1 | -7.1
CCN(CC)CC[C@H]1CN(C(=O)CC(C)(C)C)CC[C@H]1CC(=O)O | -0.668
CSc1ncccc1C(=O)N(CCO)Cc1ccccc1 | 2.22
O=C(c1cccc(C(F)(F)F)c1)N1CC(=O)N(C2CCC2)CC(O)C1 (stereo not given) | -3.16
Cc1ccc2c(c1)C1(CC(=O)Nc3[nH]ncc31)C(=O)N2C (stereo not given) | -1.6
CC1CC(=O)c2cc(C(=O)N3CCc4ccccc43)c(=O)[nH]c2C1 (stereo not given) | -5.67
Cn1cc(NC(=O)CNC(=O)N2CCN(c3ccccc3)CC2)cn1 | 0.0207
Cn1nc(N2CCCC(C(=O)Nc3nccs3)C2)ccc1=O (stereo not given) | 3.19
O=C(C1CC=CC1)N1CC[C@@H]2O[C@H](COCC3CCOCC3)CC[C@@H]21 | -0.0499
Cn1cccc1C(=O)N1CCc2ccc(=O)n(C)c2CC1 | -0.756
Cc1cc(C(=O)N2C[C@@H]3COC[C@]3(c3nnc(C(C)C)o3)C2)on1 | -2.52
CCOc1cc(C)c(-c2cc(N)[nH]n2)cc1OCC | -7.27
O=c1c2cn[nH]c2nc(SCCN2CCOCC2)n1-c1ccccc1 | 0.219
O=C(c1ccccn1)N1CCN(c2ccc(-c3cccnc3)nn2)CC1 | 2.84
CCO[C@@H]1CO[C@@]2(CCCN(C(=O)c3ccc(OC)c(F)c3)C2)C1 | 3.02
CCn1cc(S(=O)(=O)N(CCc2ccccc2)Cc2ccn(C)n2)cn1 | 2.6
Cc1ccc(NC(=O)c2n[nH]c(-n3cnnc3)n2)cc1C | -1.4
CCC(=O)NCCc1cc2nc(-c3ccncc3)ccn2n1 | 1.65
O=S(=O)(c1ccccc1Cl)N1CCCC(c2ncc[nH]2)C1 (stereo not given) | 5.48
Cc1noc(C)c1CN(C)C(=O)C1CCCCN1CC(C)C (stereo not given) | 2.64
Cc1cccc2nc(CN3CCCC(C)C3)cc(=O)n12 (stereo not given) | 2.46

Compound | cytotoxicity at 10 µM [%]
Cc1noc(C)c1CS(=O)(=O)Cc1nc(C2CC2)no1 | 3.37
Cc1ccc(CNC(=O)C2CCN(C(=O)C(C)C)CC2)n1C | 5.71
CCC(CC)N(Cc1cc(=O)n(C)c(=O)n1C)C1CC1 | 15.8
Cc1nnc(C(C)Nc2cccc(COCCOC(C)C)c2)o1 (stereo not given) | 2.29
CN(C1CCN(c2ccccn2)CC1)S(=O)(=O)c1ccccc1F | 14
COCCNC(=O)C1(c2ccc(C)c(OC)c2)CCCC1 | -3.21
Fc1ccc(CNC2CCN(CCc3ccncc3)CC2)cc1F | -12.6
Cc1ccc(CNC(=O)C2CCCCN2C(=O)OC(C)(C)C)cn1 (stereo not given) | -0.408
COc1ccc(NC(C)C(=O)N2CCN(c3ccccc3)CC2)cn1 (stereo not given) | 9.75
Cc1nc(C(C)(C)NC(=O)Nc2ccncc2)no1 | 9.32
Fc1ccc(CN2CCCCC2Cn2cncn2)c2ncccc12 (stereo not given) | 6.95
Cc1nc(C)n(C2CCCN(C(=O)CCc3cn(C)nc3C)C2)n1 (stereo not given) | -11.5
O=C(NCCSCc1ccc(Br)s1)C1CCCN(C(=O)c2cccs2)C1 (stereo not given) | -1.79
COc1ncnc(N)c1CNCCOc1ccccc1Cl | 6.24
CC(C)(C)CC(=O)NCC(=O)Nc1ccn(Cc2cccnc2)n1 | 15.4
CCCN1C(=O)C2(CCCCC2)NC1c1c[nH]nc1-c1cccnc1 (stereo not given) | 4.59
CC(C)=CCN1CCN(C(=O)C2CC2)CC1 | 6.64
CC(C)c1nccn1CCn1cnc2ccsc2c1=O | 4.4
NS(=O)(=O)c1cnn(-c2ccc(NC(=O)C3CCCCC3)cn2)c1 | 2.27
CCOc1cc(CNC(C)c2ccc(F)cc2)ccn1 (stereo not given) | 10.9
c1ccc(Cc2nc(CNCCn3cccn3)cs2)cc1 | -2.79
CCN(Cc1ccc(F)cc1Cl)C1CCS(=O)(=O)C1 (stereo not given) | 14.9

Compound | cytotoxicity at 10 µM [%]
O=C(NCCC1CC1)NCc1cccc(-n2ccnc2)c1 | 19.7
CSc1ccc(OCCN2CCNC(=O)CC2)cc1 | 5.59
COc1ccccc1CN(Cc1nc(Cc2ccccc2)no1)C1CC1 | 9.54
CC(C)(C)C(O)CN1CCN(CC(=O)NCC(F)(F)F)CC1 (stereo not given) | -10.2
Cc1cc(NCC(C)C)ccc1C(=O)N(C)C | 9.86
COCC1CN(C(=O)Nc2cc(Br)ccc2F)CCO1 (stereo not given) | -0.749
Cc1nc(C2CCCN(C(=O)CN3CCCNC3=O)C2)sc1C (stereo not given) | 10.4
Cn1cc(N2CCC(NC(=O)c3c(F)cccc3F)C2=O)cn1 (stereo not given) | 2.5
CCn1cnnc1C1CCN(C(=O)c2cnc3ccccc3n2)CC1 | -8.59
O=C(C1CCOC1)N1CC2(CCN(c3ccccc3)C2)C1 (stereo not given) | 9.88
CC(=O)N1CCO[C@@H]2CN(S(=O)(=O)c3cccs3)CC[C@@H]2C1 | 7.66
CN(CC1(CO)CCOCC1)[C@@H]1c2ccccc2C2(CCNCC2)[C@H]1O | -6.87
Cc1cc(C(=O)N2CCCC(O)(CN3CCCC3)C2)ccc1Cl (stereo not given) | 1.6
NCCc1nc(N(Cc2cncs2)C2CC2)c2ccccc2n1 | -7.15
CC(C)(C)CC(=O)N1CCC(n2cc(C3(O)CCCC3)nn2)CC1 | 8.64
CN(Cc1nccs1)C1CCN(c2ncccn2)CC1 | 10.1
CC(=O)N[C@@H](CC(C)C)C(=O)N1CCC(n2cc(C(C)(C)N)nn2)CC1 | -11.7
CCS(=O)(=O)N1CCC(c2nnc(CN3CCCCCC3)n2C)CC1 | -8.01
Cc1nc(C(=O)N2CCC(c3nccn3Cc3ccncc3)CC2)cs1 | -2.85
C=C(C)COc1ccccc1CNCCc1c[nH]cn1 | -2.21
Cc1cnccc1N1CCN(C(=O)CCCN2CCCCC2)CC1 | 0.0879
Cc1c(NC(=O)NC2CN3CCC2CC3)cccc1C(=O)N1CCCC1 (stereo not given) | 10.1

Compound | cytotoxicity at 10 µM [%]
CCn1c(N)nc2cc(C(=O)NCCc3sccc3C)cnc21 | -23.3
Cc1ccccc1N1CCCN(C(=O)CCCS(N)(=O)=O)CC1 | -16
COc1ccccc1Oc1ncccc1CNC(=O)C(C)N1CCCC1 (stereo not given) | -5.39
CO[C@H]1CN(C(=O)c2ccc3oc(C)cc3c2)CC[C@@]12CCCO2 | 0.153
CC(=O)N1CCCN(C(=O)c2cnn(C(C)(C)C)c2C)CC1 | 2.89
Cc1nnc(NC(=O)NCc2ccc(OC(C)C)nc2)s1 | -10.4
CC1CN(CC(=O)Nc2ccncc2)CCN1c1nccs1 (stereo not given) | 29.5
Cc1nn(C)c(C)c1NC(=O)CN1CCN(c2nccs2)C(C)C1 (stereo not given) | -5.55
Cc1cc2n(n1)CC(CNCc1ccc(Oc3ccccc3)nc1)CN2 (stereo not given) | -10.1
CC(C)c1noc(CCCC(=O)N2CCN(Cc3ccsc3)CC2)n1 | -5.19
O=C(c1ccc2c(c1)COC2)N1CCN(CCO)CC1 | -16.5
CCn1ncc2c1CCCC2NCc1ccc(OC)c(F)c1 (stereo not given) | -6.07
CCCc1noc(CN2CCC(c3ccnn3CCO)CC2)n1 | -19.9
CC(c1cc(F)ccc1F)N(C)C(=O)NCc1ccnc(N(C)C)c1 (stereo not given) | -16.8
Cc1nnc2n1CCN(C(=O)c1ccnc(N(C)C)c1)C2 | -16.2
CCC(CC)C(=O)N(C)CC(=O)Nc1ccc(Br)cn1 | -11.2
Cc1cc(C)n(CC2CCCN2C(=O)c2c(C)noc2C)n1 (stereo not given) | -13.8
O=C(NCCNc1ncccn1)C1CC(=O)N(C2CCCC2)C1 (stereo not given) | -16.2
CC(C)CN1CC(C(=O)NCCNc2ncccn2)CC1=O (stereo not given) | -23
Cc1nc(C2CCCN2CCCc2nc3ccccc3o2)no1 (stereo not given) | -9.24
O=C(NCCNc1ncccn1)N1CCN(C2CCCC2)CC1 | -10
COc1c(C2CCCN2CC(=O)Nc2ccncc2)c(C)nn1C (stereo not given) | -12.7

Compound | cytotoxicity at 10 µM [%]
Cc1ccc2cc(C(=O)N3CCC(Nc4cccnn4)CC3)[nH]c2c1 | -21
CC(Cn1ccnc1)NC(=O)N1CCCN(Cc2cccs2)CC1 (stereo not given) | -12.4
Cc1nc(C)n(CC2CN(CCC(=O)N3CCCCC3)CCO2)n1 (stereo not given) | -4.64
O=C(CCSc1ccccc1F)NS(=O)(=O)c1ccc2c(c1)OCCO2 | -0.841
O=C(CCc1ccc(F)cc1)NS(=O)(=O)c1ccc2c(c1)OCCO2 | -12.8
Cc1cnn(CC2CN(Cc3cccc(C(=O)N(C)C)c3)CCO2)c1 (stereo not given) | -1.73
CCC1c2ccsc2CCN1C(=O)NCc1cc[nH]n1 (stereo not given) | -8.88
Cc1nc(C)n(CC2CCCN(CC(=O)Nc3c(C)n[nH]c3C)C2)n1 (stereo not given) | 0.813
Cc1n[nH]c(C)c1NC(=O)CN1CCCC(CNC(=O)C(C)(C)C)C1 (stereo not given) | -4.64
CN1CCOC(CNCc2cccc(OCC(F)(F)F)c2)C1 (stereo not given) | -6.44
c1cnc(N2CCO[C@H]3[C@H](OCC4CCOCC4)CC[C@@H]32)nc1 | 4.55
Cn1cnc(S(=O)(=O)N2CC3(CCN(Cc4ccncc4)C3)C2)c1 | -113
Cc1nc(CN2CCN(Cc3ccoc3)Cc3cccnc32)cs1 | -5.25
CC(C)NC(=O)N1CCc2ncc(CN3CCOCC3)n2CC1 | 6.28
Cc1noc(C)c1CN1CCn2c(CN3CCN(C)CC3)cnc2C1 | 8.98
CC(C)NC(=O)CC1COC2(CCN(Cc3ccccc3)CC2)C1 (stereo not given) | 6.38
Cc1ccc(N2CC[C@H]3O[C@@H](C(=O)NCc4ccco4)CC[C@H]32)nn1 | 2.03
CC(=O)N1[C@H](Cn2cncn2)C[C@@H]2CN(c3ncc(F)cn3)CC[C@@H]21 | -5.09
c1cnc(N2CCC3(CCN(Cc4ccncc4)CC3)CC2)nc1 | -1.85
O=C1NC2(CCN(CCO)CC2)CC1c1ccccc1 (stereo not given) | -3.83
CS(=O)(=O)N1C[C@H]2CC[C@@H](C1)N(C(=O)Cn1nc3ccccc3n1)C2 | 10.8
CN(C)S(=O)(=O)N1C[C@@H]2C[C@H](C(=O)NCc3ccccc3)[C@H](C1)O2 | 4.09

Reference: ChEMBL document CHEMBL4513216, “Probing the Open Global Health Chemical Diversity Library for Multistage-Active Starting Points for Next-Generation Antimalarials” (ACS Infect Dis, 2020)
